Experimental data published in ChEMBL document CHEMBL4052830, “Dual Nicotinic Acetylcholine Receptor α4β2 Antagonists/α7 Agonists: Synthesis, Docking Studies, and Pharmacological Evaluation of Tetrahydroisoquinolines and Tetrahydroisoquinolinium Salts” (J Med Chem, 2018).
Calls of active or inactive are those of the source. The rule behind the calls is not given here.

Tests used:
[1] = biological target: Neuronal acetylcholine receptor; alpha4/beta2 (Rattus norvegicus, UniProt P09483+P12390); assay: Displacement of [3H]epibatidine from rat alpha4beta2 nAChR expressed in HEK293 cell membranes after 4 hrs by scintillation counting method
Outline: (§1)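 Membranes from HEK293 lines stably expressing α3β4, α4β4 or α4β2 nAChR, [3H]epibatidine competition binding. Ki came from concentration-inhibition curves. Means of 3–5 experiments in duplicate.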

[2] = biological target: Nicotinic acetylcholine receptor alpha-4/beta-2 (Mus musculus, UniProt Q8R493+Q9ERK7); assay: Antagonist activity at mouse alpha4beta2 nAChR expressed in HEK293 cells assessed as inhibition of (S)-nicotine-induced […] response measured up to 90 secs by FMP assay; assay type: cell-based
Outline: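 Mouse α4β2 nAChR in stably expressing HEK293T cells, FLIPR Membrane Potential Blue assay. IC50 came from concentration-inhibition curves. Means of 3–5 experiments in duplicate.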

[3] = biological target: T1, Neuronal acetylcholine receptor subunit alpha-7 (Homo sapiens, UniProt P36544); assay: Agonist activity at human alpha7 nAChR expressed in HEK293 cells co-expressing Ric-3/NACHO assessed as induction of calcium mobilization at 0.3 to 3 uM measured up to 90 secs in presence of PNU-120596 by FLIPR assay; assay type: cell-based
[4] = biological target: T2, Neuronal acetylcholine receptor; alpha3/beta4 (Rattus norvegicus, UniProt P04757+P12392); assay: Displacement of [3H]epibatidine from rat alpha3beta4 nAChR expressed in HEK293 cell membranes after 4 hrs by scintillation counting method; outline: as §1
[5] = biological target: Neuronal acetylcholine receptor; alpha4/beta4 (Rattus norvegicus, UniProt P09483+P12392); assay: Displacement of [3H]epibatidine from rat alpha4beta4 nAChR expressed in HEK293 cell membranes after 4 hrs by scintillation counting method; outline: as §1
[6] = biological target: T2, Neuronal acetylcholine receptor; alpha3/beta4; assay: Antagonist activity at rat alpha3beta4 nAChR expressed in HEK293 cells assessed as inhibition of (S)-nicotine-induced […] response measured up to 90 secs by FMP assay; assay type: cell-based
Outline: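 Rat α3β4 nAChR in stably expressing HEK293 cells, FLIPR Membrane Potential Blue assay. Antagonist mode against (S)-nicotine at EC70–EC90. IC50 derived from concentration-inhibition curves. Means of 3–5 experiments in duplicate.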

[7] = biological target: T1, Neuronal acetylcholine receptor subunit alpha-7; assay: Agonist activity at human alpha7 nAChR expressed in HEK293 cells co-expressing Ric-3/NACHO assessed as induction of calcium mobilization at >= 10 uM measured up to 90 secs in presence of PNU-120596 by FLIPR assay; assay type: cell-based
[8] = biological target: T1, Neuronal acetylcholine receptor subunit alpha-7; assay: Antagonist activity at human alpha7 nAChR expressed in HEK293 cells co-expressing Ric-3/NACHO assessed as inhibition of ACh-induced calcium mobilization measured up to 90 secs in presence of PNU-120596 by FLIPR assay; assay type: cell-based
Outline: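 Human α7 nAChR stably co-expressed with Ric-3/NACHO in HEK293 cells. Antagonist mode in the Ca2+/Fluo-4 assay: test ligand inhibits acetylcholine at EC70–EC90, with 3 μM PNU-120596 in the buffer. IC50 came from concentration-inhibition curves. Means of 3–5 experiments run in duplicate.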

[9] = biological target: T1, Neuronal acetylcholine receptor subunit alpha-7; assay: Agonist activity at human alpha7 nAChR expressed in HEK293 cells co-expressing Ric-3/NACHO assessed as induction of calcium mobilization measured up to 90 secs in presence of PNU-120596 by FLIPR assay; assay type: cell-based
Outline: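 Human α7 nAChR stably co-expressed with Ric-3 and NACHO in HEK293 cells, Ca2+/Fluo-4 fluorescence assay. Assay buffer held 3 μM PNU-120596 (α7 PAM) to slow desensitization. Agonist concentration-response curves gave EC50 and Rmax. Means of 3–5 experiments run in duplicate.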

[10] = biological target: T1, Neuronal acetylcholine receptor subunit alpha-7; assay: Agonist activity at human alpha7 nAChR expressed in HEK293 cells co-expressing Ric-3/NACHO assessed as induction of calcium mobilization at 30 uM measured up to 90 secs in presence of PNU-120596 by FLIPR assay; assay type: cell-based
[11] = organism: Rattus norvegicus; assay: Selectivity ratio of Ki for rat alpha4beta4 nAChR to Ki for rat alpha4beta2 nAChR
[12] = organism: Rattus norvegicus; assay: Selectivity ratio of Ki for rat alpha3beta4 nAChR to Ki for rat alpha4beta2 nAChR
[13] = biological target: Neuronal acetylcholine receptor; alpha4/beta2 (Rattus norvegicus) (UniProt P09483+P12390); assay: Potency index, ratio of DHbetaE Ki to test compound Ki for rat alpha4beta2 nAChR; assay type: protein-complex assay

T2 sequence (P04757 whole entry): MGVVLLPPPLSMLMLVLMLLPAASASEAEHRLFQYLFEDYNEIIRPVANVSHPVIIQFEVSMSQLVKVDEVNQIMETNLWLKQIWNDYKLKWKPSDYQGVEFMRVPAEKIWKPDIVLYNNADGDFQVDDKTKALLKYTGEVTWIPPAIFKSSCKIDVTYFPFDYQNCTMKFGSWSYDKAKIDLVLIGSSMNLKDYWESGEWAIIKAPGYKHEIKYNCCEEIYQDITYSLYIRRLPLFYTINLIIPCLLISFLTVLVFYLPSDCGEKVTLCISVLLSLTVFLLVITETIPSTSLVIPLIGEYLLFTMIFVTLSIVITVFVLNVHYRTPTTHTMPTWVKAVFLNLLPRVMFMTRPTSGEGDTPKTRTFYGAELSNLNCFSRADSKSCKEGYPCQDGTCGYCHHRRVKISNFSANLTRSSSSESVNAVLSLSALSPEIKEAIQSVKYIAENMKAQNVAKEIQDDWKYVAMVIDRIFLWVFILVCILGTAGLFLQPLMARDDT
T2 sequence (P12392 whole entry): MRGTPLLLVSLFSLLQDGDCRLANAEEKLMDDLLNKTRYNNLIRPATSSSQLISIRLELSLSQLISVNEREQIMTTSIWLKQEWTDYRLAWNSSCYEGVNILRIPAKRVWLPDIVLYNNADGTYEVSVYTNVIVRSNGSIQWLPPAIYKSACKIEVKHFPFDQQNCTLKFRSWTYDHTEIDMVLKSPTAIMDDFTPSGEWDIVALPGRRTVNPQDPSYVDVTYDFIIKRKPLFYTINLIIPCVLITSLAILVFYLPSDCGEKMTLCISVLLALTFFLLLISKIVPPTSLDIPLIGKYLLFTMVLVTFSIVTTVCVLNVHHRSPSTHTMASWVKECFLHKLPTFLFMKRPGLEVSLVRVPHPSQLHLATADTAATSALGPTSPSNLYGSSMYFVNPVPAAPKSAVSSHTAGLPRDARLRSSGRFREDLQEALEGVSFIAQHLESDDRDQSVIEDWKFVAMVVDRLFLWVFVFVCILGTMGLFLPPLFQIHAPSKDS
T1 sequence (P36544 whole entry): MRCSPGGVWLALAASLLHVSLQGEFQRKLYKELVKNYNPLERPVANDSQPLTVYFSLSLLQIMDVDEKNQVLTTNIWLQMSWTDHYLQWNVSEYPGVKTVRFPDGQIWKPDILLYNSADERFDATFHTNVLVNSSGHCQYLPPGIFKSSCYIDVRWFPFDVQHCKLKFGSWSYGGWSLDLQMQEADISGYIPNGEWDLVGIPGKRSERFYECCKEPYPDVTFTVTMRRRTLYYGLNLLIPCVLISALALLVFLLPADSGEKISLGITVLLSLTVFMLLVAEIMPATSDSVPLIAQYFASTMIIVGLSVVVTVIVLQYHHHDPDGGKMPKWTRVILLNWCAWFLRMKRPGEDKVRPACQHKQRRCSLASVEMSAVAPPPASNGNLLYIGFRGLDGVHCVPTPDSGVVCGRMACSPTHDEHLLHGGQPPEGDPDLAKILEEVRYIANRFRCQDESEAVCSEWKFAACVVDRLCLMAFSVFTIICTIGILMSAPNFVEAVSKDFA
Neuronal acetylcholine receptor; alpha4/beta4, sequence (P09483 whole entry): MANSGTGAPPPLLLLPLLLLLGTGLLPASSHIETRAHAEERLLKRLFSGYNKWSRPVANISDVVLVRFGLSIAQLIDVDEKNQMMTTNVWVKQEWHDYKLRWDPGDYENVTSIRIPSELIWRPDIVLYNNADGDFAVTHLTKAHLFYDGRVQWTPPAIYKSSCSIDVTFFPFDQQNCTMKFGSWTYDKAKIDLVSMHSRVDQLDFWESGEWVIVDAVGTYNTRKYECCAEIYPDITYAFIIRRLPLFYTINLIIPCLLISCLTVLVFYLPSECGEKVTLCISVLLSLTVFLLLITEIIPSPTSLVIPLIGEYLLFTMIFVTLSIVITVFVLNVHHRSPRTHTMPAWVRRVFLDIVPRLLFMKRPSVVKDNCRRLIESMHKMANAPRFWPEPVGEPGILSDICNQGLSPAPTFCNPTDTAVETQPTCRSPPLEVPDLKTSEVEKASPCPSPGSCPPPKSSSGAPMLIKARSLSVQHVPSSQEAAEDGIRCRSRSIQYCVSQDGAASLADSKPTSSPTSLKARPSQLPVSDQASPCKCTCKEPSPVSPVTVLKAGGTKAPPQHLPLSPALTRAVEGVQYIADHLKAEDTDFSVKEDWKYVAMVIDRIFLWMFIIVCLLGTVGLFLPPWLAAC
Neuronal acetylcholine receptor; alpha4/beta4, sequence (P12392 whole entry): as the sequence (P12392 whole entry) above
Neuronal acetylcholine receptor; alpha4/beta2, sequence (P09483 whole entry): as the sequence (P09483 whole entry) above
Neuronal acetylcholine receptor; alpha4/beta2, sequence (P12390 whole entry): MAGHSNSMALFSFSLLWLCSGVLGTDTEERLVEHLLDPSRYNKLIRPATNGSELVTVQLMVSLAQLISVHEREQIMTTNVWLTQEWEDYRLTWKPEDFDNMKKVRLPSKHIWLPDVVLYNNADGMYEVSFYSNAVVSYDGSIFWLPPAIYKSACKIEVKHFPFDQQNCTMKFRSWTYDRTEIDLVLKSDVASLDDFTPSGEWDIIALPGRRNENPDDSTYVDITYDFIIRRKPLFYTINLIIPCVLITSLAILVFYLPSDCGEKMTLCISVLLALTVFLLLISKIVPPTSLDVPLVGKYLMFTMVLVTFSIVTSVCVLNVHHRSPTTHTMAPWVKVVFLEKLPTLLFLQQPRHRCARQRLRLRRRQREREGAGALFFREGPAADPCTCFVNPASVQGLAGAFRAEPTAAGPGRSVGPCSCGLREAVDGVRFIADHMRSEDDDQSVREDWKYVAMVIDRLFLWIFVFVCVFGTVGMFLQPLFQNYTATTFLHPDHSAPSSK
Nicotinic acetylcholine receptor alpha-4/beta-2, sequence (Q9ERK7 whole entry): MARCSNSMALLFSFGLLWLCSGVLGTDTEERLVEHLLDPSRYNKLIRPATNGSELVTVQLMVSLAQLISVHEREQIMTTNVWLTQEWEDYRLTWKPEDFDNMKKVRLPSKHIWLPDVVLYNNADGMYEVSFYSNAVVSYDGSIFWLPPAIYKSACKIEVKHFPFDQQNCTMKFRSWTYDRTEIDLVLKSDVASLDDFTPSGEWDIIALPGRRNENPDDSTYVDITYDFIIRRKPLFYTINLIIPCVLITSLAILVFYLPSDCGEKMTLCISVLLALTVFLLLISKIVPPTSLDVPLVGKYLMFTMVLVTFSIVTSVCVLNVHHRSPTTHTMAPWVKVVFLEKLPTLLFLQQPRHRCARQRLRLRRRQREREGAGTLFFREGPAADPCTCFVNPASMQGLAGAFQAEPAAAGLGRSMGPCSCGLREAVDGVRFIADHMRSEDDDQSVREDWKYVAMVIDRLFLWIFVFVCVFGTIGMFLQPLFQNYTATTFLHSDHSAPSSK
Nicotinic acetylcholine receptor alpha-4/beta-2, sequence (Q8R493 whole entry): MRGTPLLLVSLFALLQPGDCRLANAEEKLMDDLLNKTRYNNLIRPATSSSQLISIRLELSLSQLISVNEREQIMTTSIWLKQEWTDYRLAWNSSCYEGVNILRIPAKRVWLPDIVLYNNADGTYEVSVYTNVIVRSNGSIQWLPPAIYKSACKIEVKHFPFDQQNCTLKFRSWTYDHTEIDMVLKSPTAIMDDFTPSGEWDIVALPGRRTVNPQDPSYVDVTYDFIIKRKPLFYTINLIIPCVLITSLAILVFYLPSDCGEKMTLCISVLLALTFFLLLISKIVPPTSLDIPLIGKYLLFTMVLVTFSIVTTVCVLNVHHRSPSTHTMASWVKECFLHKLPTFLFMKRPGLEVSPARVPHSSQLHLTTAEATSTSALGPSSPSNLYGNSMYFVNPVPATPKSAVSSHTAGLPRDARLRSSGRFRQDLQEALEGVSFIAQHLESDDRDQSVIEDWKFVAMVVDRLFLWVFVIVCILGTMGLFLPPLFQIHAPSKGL

| SMILES | Ki [1] [µM] | IC50 [2] [µM] | Activity [3] | Ki [4] [µM] | Ki [5] [µM] | IC50 [6] [µM] | Activity [7] | EC50 [9] [µM] | Ratio Ki [11] | Ratio Ki [12] | Ratio Ki [13] | IC50 [8] [µM] | Activity [10] |
| --- | --- | --- | --- | --- | --- | --- | --- | --- | --- | --- | --- | --- | --- |
| COc1ccc2c(c1)CCN(C)C2 | 2.6 | 6.2 | – | 100 | 25 | > 100 | – | > 100 | – | – | – | > 100 | – |
| COc1cc2c(cc1O)CN(C)CC2 | – | – | – | 100 | – | 100 | – | > 100 | – | – | – | > 100 | – |
| COc1cc2c(cc1OC)C1CCCN1CC2 (stereo not given) | 4.6 | 30 | – | 100 | – | – | – | > 100 | – | – | – | > 100 | – |
| c1ccc2c(c1)CCN1CCCC21 (stereo not given) | 8.5 | 15 | – | 100 | 100 | > 100 | – | – | – | – | – | 100 | – |
| COC1CC=C2CCN3CCC4=C(CC(=O)OC4)[C@]23C1 (stereo not given in full) | 0.65 | 0.6 | – | 100 | 25 | 100 | – | – | – | – | – | 100 | – |
| c1c2c(cc3c1OCO3)[C@@H]1CCCN1CC2 | 4.5 | 30 | – | > 100 | 100 | > 100 | – | – | – | – | – | – | Active |
| COc1cc2c(cc1OCc1ccccc1)CCN(C)C2 | 2.9 | 24 | – | 300 | 300 | 100 | – | – | – | – | – | 30 | – |
| COc1cc2c(cc1OC)CN(C)CC2 | – | – | – | – | – | – | – | > 100 | – | – | – | > 100 | – |
| COc1cc2c(cc1OC)[C@@H]1CCCN1CC2 | > 100 | > 100 | – | > 100 | > 100 | > 100 | – | > 100 | – | – | – | > 100 | – |
| COc1ccc2c(c1)CCN1CCCC21 (stereo not given) | 25 | 100 | – | > 100 | 100 | > 100 | – | > 100 | – | – | – | > 100 | – |
| CN1CCc2cc3c(cc2C1)OCO3 | 17 | – | – | – | – | – | – | > 100 | – | – | – | > 100 | – |
| c1c2c(cc3c1OCO3)C1CCCN1CC2 (stereo not given) | 0.5 | 2.3 | – | > 100 | 9.3 | – | – | – | – | – | – | – | Active |
| COc1ccc(CC2c3cc(OC)c(OC)cc3CCN2C)cc1OC (stereo not given) [LAUDANOSINE] | 100 | > 100 | – | > 100 | > 100 | > 100 | – | > 100 | – | – | – | > 100 | – |
| C[N+]1(C)CCc2cc3c(cc2C1)OCO3 | 0.38 | 12 | – | 50 | 30 | > 300 | – | 2.6 | 80 | 130 | – | – | – |
| COc1ccc2c(c1)C1CCCN1CC2 (stereo not given) | 1.4 | 9.1 | – | 100 | 3.3 | > 100 | – | – | – | – | – | – | Active |
| COc1cc2c(cc1OCc1ccccc1)CN(C)CC2 | 15 | 23 | – | 300 | 300 | > 300 | – | – | – | – | – | 30 | – |
| COc1cc2c(cc1OC)[C@H]1CCCN1CC2 | 2.5 | 16 | – | 100 | 100 | > 100 | – | > 100 | – | – | – | > 100 | – |

More lines, main results first:

| Ki [1] [µM] | IC50 [2] [µM] | Activity [3] | Ki [4] [µM] | Ki [5] [µM] | IC50 [6] [µM] | Activity [7] | EC50 [9] [µM] | Ratio Ki [11] | Ratio Ki [12] | Ratio Ki [13] | SMILES | IC50 [8] [µM] | Activity [10] |
| --- | --- | --- | --- | --- | --- | --- | --- | --- | --- | --- | --- | --- | --- |
| 2.1 | 3.1 | Dose-dependent effect | 300 | 300 | 300 | inactive | – | – | – | – | COc1cc2c(cc1OCc1ccccc1)CC[N+]1(C)CCCC21 (stereo not given) | – | – |
| 25 | > 100 | – | 25 | 7.5 | > 100 | – | 6.5 | – | – | – | COc1cc2c(cc1OC)[C@@H]1CCC[N+]1(C)CC2 (stereo not given in full) | – | – |
| 25 | > 100 | – | 25 | 25 | > 100 | – | 5.4 | – | – | – | C[N+]12CCC[C@H]1c1cc3c(cc1CC2)OCO3 (stereo not given in full) | – | – |
| 0.63 | 11 | – | 100 | 50 | > 300 | – | 9 | – | – | – | COc1cc2c(cc1OC)C[N+](C)(C)CC2 | – | – |
| 2.4 | 30 | – | 50 | 30 | 100 | – | 7.5 | – | – | – | COc1cc2c(cc1OC)C1CCC[N+]1(C)CC2 (stereo not given) | – | – |
| 2.4 | 7.2 | – | 25 | 25 | > 100 | – | 5.1 | – | – | – | COc1cc2c(cc1OC)[C@H]1CCC[N+]1(C)CC2 (stereo not given in full) | – | – |
| 30 | 30 | – | > 300 | 300 | > 300 | – | > 100 | – | – | – | C=CC[N+]1(C)CCc2cc(OC)c(OC)cc2C1 (stereo not given) | > 100 | – |
| 9.7 | 11 | – | > 300 | > 300 | > 300 | – | – | – | – | – | CC[N+]1(C)CCc2cc(OC)c(OC)cc2C1 (stereo not given) | – | Active |
| 4.5 | 30 | – | 30 | 17 | > 300 | inactive | – | – | – | – | COc1cc2c(cc1OCc1ccccc1)C[N+](C)(C)CC2 | – | – |
| 17 | 50 | – | 50 | 25 | > 100 | – | 2.2 | – | – | – | C[N+]12CCCC1c1ccccc1CC2 (stereo not given) | – | – |
| 30 | 30 | – | 300 | > 300 | > 300 | – | – | – | – | – | COc1cc2c(cc1OC)C[N+](C)(Cc1ccccc1)CC2 (stereo not given) | 2 | – |
| 0.23 | 1.8 | – | 9.3 | 0.92 | 50 | – | 1.2 | – | – | – | COc1ccc2c(c1)C1CCC[N+]1(C)CC2 (stereo not given) | – | – |
| 6.3 | 30 | – | 100 | 300 | 100 | – | – | – | – | – | COc1cc2c(cc1OCc1ccccc1)CCN1CCCC21 (stereo not given) | 5.7 | – |
| 0.14 | 0.52 | – | 30 | 50 | 30 | – | 2.6 | 360 | 210 | 5 | C[N+]12CCCC1c1cc3c(cc1CC2)OCO3 (stereo not given) | – | – |
| 0.4 | 1.2 | – | 25 | 8.9 | > 100 | – | 0.99 | – | – | – | COc1cc2c(cc1O)C[N+](C)(C)CC2 | – | – |
| 3.6 | 30 | – | 25 | 12 | 100 | – | 5.2 | – | – | – | COc1ccc2c(c1)CC[N+]1(C)CCCC21 (stereo not given) | – | – |
| 0.68 | 1.4 | – | 9.3 | 1.5 | > 100 | – | 4.4 | – | – | – | COc1ccc2c(c1)CC[N+](C)(C)C2 | – | – |
| 11 | 5.7 | Dose-dependent effect | 300 | 300 | 300 | inactive | – | – | – | – | COc1cc2c(cc1OCc1ccccc1)C1CCC[N+]1(C)CC2 (stereo not given) | – | – |
| 50 | 50 | – | 300 | 300 | > 100 | – | – | – | – | – | COc1cc2c(cc1OCc1ccccc1)C1CCCN1CC2 (stereo not given) | 11 | – |
| 14 | 30 | – | 300 | 300 | > 300 | – | > 100 | – | – | – | CCC[N+]1(C)CCc2cc(OC)c(OC)cc2C1 (stereo not given) | > 100 | – |
